# Compounds with a hit are over-represented: about 1.3% of the library has one in this group of screens.
# TAG inh: inhibitors of triacylglycerol accumulation. H9c2 cells, Nile Red lipid (TAG) fluorescence; cells loaded with 200 µM oleic acid. inhibition, % at 12.5 µM. 230,000 compounds, 0.66% hits;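 active = pattern-corrected inhibition of lipid staining of at least 50% with the nuclear-stain viability signal not falling by more than 50%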;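 note: 0% = DMSO wells and 100% = triacsin C control wells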
# Hep lipid drop: hepatic lipid droplet formation modulation; AML12 mouse hepatocytes, oleate lipid droplets, BODIPY imaging; inhibition, % at 6.5 µM; 240,000 compounds, 0.4% hits; AID 1656;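 active = lipid droplet intensity inhibited by at least 50%, with more than 500 cells counted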
#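 System: AML12 hepatocytes (mouse). Probe or stimulus: oleic acid at 100 µM to induce lipid droplet formation. Times: overnight treatment with compound plus oleate. Detection: Image-based BODIPY and DAPI two-channel analysis. Evaluation: percent inhibition of filter-corrected integrated lipid droplet intensity per well.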
# GSK3A inh: blocks human GSK-3 alpha kinase; 320,000 compounds, 0.1% hits; P49840; ADP-Glo luminescence, 60 min; inhibition, % at 10 µM;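 active = more than half of replicates show inhibition above 20%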;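 note: GST-tagged GSK-3 alpha with peptide substrate and 25 µM ATP; 0% = DMSO neutral wells and 100% = GW8510 positive control wells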
# STK33 kinase inh: inhibitors of human STK33 kinase; 320,000 compounds, 0.073% hits; inhibition, % at 10 µM; purified STK33, MBP phosphorylation, ADP-Glo luminescence; AID 2661; Q9BYT3;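 active = inhibition at or above 25%, using the most active replicate where run in duplicate; inactive = inhibition below 25%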
# GSK3B inh: inhibitors of human GSK3beta kinase | P49841 | GST-GSK3beta kinase, ADP-Glo luminescence, 60 min; stronger effect = lower value | activity score (negative = inhibition), % at 10 µM | 300,000 compounds, 0.038% hits;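 active = more than half of replicate wells score below -50%, meaning over 50% inhibition versus plate controls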;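 note: 0% = median DMSO wells and -100% = median GW8510 positive control wells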
# Target sequence (P49841 whole entry, looked up): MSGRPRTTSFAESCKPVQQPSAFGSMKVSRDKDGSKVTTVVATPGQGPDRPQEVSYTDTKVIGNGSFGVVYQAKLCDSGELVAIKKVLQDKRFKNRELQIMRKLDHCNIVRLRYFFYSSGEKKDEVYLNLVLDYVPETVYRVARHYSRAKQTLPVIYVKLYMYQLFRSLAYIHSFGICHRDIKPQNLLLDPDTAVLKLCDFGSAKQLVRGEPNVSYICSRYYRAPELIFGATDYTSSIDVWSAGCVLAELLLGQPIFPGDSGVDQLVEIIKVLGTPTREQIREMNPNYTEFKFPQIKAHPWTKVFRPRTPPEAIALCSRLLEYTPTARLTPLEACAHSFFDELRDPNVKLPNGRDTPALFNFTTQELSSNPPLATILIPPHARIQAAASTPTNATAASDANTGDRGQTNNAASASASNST
#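 Assay system: GST-fused GSK3beta enzyme, cell-free / Medium: Tris pH 7.5 buffer with MgCl2, DTT, BSA, heparin / Also added: peptide substrate plus 25 µM ATP (final) / Compound: 10 µM single point / Timing: kinase reaction with compound 60 min at room temperature / Detection: ADP-Glo luminescence / Benchmarks: DMSO neutral wells and GW8510 at 20 µM as positive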
# LANA-H2A inh: blocks KSHV LANA binding to histone H2A/H2B; Q9QR71; cell-free LANA-H2A/H2B peptide, fluorescence polarization; inhibition, % (concentration not given with the values); 320,000 compounds, 0.6% hits; in the data active = inhibition mostly above about 10%, no sharp cut-off; inactive = mostly below about 6.7%
# Lipid drop inh: hepatic lipid droplet formation inhibition, confirmed | shares compounds with Hep lipid drop | AML12 mouse hepatocytes, BODIPY lipid droplet imaging; droplets induced with 100 µM oleic acid | inhibition, % at 5.2 µM | 870 compounds, 65% hits | AID 463183;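 active = inhibition of lipid droplet metric at least 50%, with more than 300 cells in each of four replicates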;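 note: plate controls were DMSO with oleic acid for no effect and 5 µM Triacsin-C for full effect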
# AML12 tox img: AML12 hepatocyte cytotoxicity (counter-screen); shares compounds with Hep lipid drop; AML12 mouse hepatocytes, DAPI nuclear morphology cytotoxicity imaging; stronger effect = higher value; cells fed 100 µM oleate overnight; z-score at 5 µM; 870 compounds, 3% hits; in the data active = z-score above about 6.3;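 note: compound exposure lasted overnight at 37 °C before fixation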
# AML12 tox conf: confirmation of cytotoxicity in AML12 mouse hepatocytes; shares compounds with Hep lipid drop; cytotoxicity, % at 50 µM; 530 tested, under 10 active; AML12 mouse hepatocyte viability, ATP luminescence; cells loaded with 100 µM oleic acid;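 active = cytotoxicity above 50% in each of four replicates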;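 note: compound exposure lasted overnight at 37 °C before the ATP read; 0% = DMSO-treated cells and 100% = wells with no cells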
# Starred values were filed as active, the others as inactive; nt = no result given.
SMILES,TAG inh,Hep lipid drop,GSK3A inh,STK33 kinase inh,GSK3B inh,LANA-H2A inh,Lipid drop inh,AML12 tox img,others
CCOC(=O)c1c(C)[nH]c(N=Nc2ccccc2Cl)c1C,10.8,64.8*,-1.6,-0.6,0.2,-3.9,104.8*,0.393,AML12 tox conf=4.7
COc1ccccc1CC(=O)Nc1ccc(-c2noc(COc3ccc(Cl)c(C)c3)n2)cc1,nt,-1.0,-3.2,0.0,-3.9,4.7,nt,nt,
CCC(=O)Nc1sc2c(c1C(N)=O)CCN(C(C)=O)C2,8.2,0.8,39.7,-0.2,0.5,3.7,nt,nt,
COc1cc(/C=C/C(=O)O)cc(S(=O)(=O)Nc2cccc(S(=O)(=O)N3CCOCC3)c2)c1OC,10.1,-0.2,-1.6,-0.7,1.0,4.7,nt,nt,
COC(=O)COc1cccc(NC(=O)c2ccc(Cl)cc2)c1,0.1,50.8*,-1.6,2.0,-1.5,4.2,27.6,0.47,
COc1ccc(CNC(=O)N2CCN(S(=O)(=O)c3ccc(C)cc3C)CC2)cc1,nt,82.2*,0.6,-1.3,0.0,-1.4,79.3*,-0.245,AML12 tox conf=9.1
O=C(Nc1cccc(Cl)c1)c1nc[nH]c1C(=O)N1CCN(c2ccccc2)CC1,-13.7,nt,-3.8,-2.9,nt,-3.6,nt,nt,
COc1ccc(Cl)cc1NC(=O)CN1C(=O)NC2(CCCC2)C1=O,nt,87.8*,-2.1,-1.0,-1.3,-1.1,91.2*,0.559,AML12 tox conf=15.4
CCCSC(=O)N(CC)CC(=O)Nc1c(CC)cccc1CC,42.6,63.8*,nt,-1.5,4.3,2.6,90.1*,-0.203,AML12 tox conf=16.2
CCc1c(C)nc2ncnn2c1N1CCCC(C(=O)NCc2cccs2)C1 (centres undefined),-13.4,-4.4,0.3,-0.7,-6.2,-0.9,nt,nt,
CCOc1ccc(CN2CCSCC2)cc1,-6.1,nt,-3.5,-0.4,-0.6,3.3,nt,nt,
COCCNC(=O)/C(C#N)=C/c1c(N2CCCCCC2)nc2c(C)cccn2c1=O,nt,-19.3,-0.2,1.0,-3.7,1.0,nt,nt,
CC(=O)c1cccc(NC(=O)C2Cc3c(-c4ccccc4)ccnc3O2)c1 (centres undefined),-30.9,nt,nt,nt,nt,nt,nt,nt,
CCCCN(CCCC)CCNC(=O)c1cn(CC)c2ccc(S(=O)(=O)N3CCCC3)cc2c1=O,nt,-7.0,-0.1,-0.5,-1.9,-3.7,nt,nt,
Cc1cccc(NC(=O)[C@H](C)NC(=O)[C@@H]2Cc3ccccc3CN2C(=O)OC(C)(C)C)c1,nt,61.9*,-2.0,-1.8,-0.2,-5.8,99.9*,0.467,AML12 tox conf=11.7
CS(=O)(=O)c1ccc(-c2sc3ccccc3c2C#CCCO)cc1,22.4,nt,-3.3,-1.0,nt,1.2,nt,nt,
COc1cccc(-c2cc(C(=O)Nc3ccc([N+](=O)[O-])cn3)c3ccccc3n2)c1,nt,57.2*,2.1,0.0,-0.6,-2.4,74.6*,-0.595,AML12 tox conf=11.7
CC(C)OC(=O)CSc1nnc(-c2ccncc2)n1N,-6.0,nt,5.4,6.2,1.9,-4.3,nt,nt,
CCN1C(=O)/C(=C2\C=Cc3cc(C)ccc3N2CC)OC1=S,2.9,67.7*,-0.5,-1.4,2.7,-1.3,73.5*,-0.404,AML12 tox conf=2.0
O=c1cc(-c2ccccc2Cl)oc2ccc([N+](=O)[O-])c(O)c12,7.0,-12.3,-4.0,-0.1,-3.0,-2.4,nt,nt,
CCCn1nc(C(=O)N2CC(=O)Nc3ccccc32)c2ccccc2c1=O,13.8,nt,0.2,-0.5,-0.3,-3.1,nt,nt,
O=C(NC(=S)Nc1ccccn1)c1ccc(-c2ccccc2)cc1,-14.2,94.0*,-1.0,-0.5,-1.9,2.9,16.0,-0.622,
CC(C)c1ccc2c(c1)C(c1cccs1)=NNC(c1ccncc1)=N2,-3.2,-47.7,-0.8,nt,0.7,-1.0,nt,nt,
Nc1ccc(N)c(C(=O)O)c1,6.2,nt,-3.7,0.0,0.3,-0.2*,nt,nt,
Cc1csc(CCc2nc(C)cs2)n1,nt,10.9,-0.9,-1.2,0.0,8.4*,nt,nt,
SMILES,TAG inh,Hep lipid drop,GSK3A inh,STK33 kinase inh,GSK3B inh,LANA-H2A inh,Lipid drop inh,AML12 tox img,others
Cc1ccc(OCC(=O)NCCCNC(=O)c2ccccn2)cc1,nt,-3.1,-0.4,0.7,-2.2,4.5,nt,nt,
CSc1nc(N)n2nc(C(C)(C)C)cc2n1,1.0,3.7,-2.7,1.0,3.7,3.1,nt,nt,
COc1ccc2c(c1)c(CC(=O)Nc1cc(C)ccc1C)c(C)n2C(=O)c1ccc(Cl)cc1,nt,68.4*,-2.4,0.2,3.2,8.2,nt,nt,
CCOC(=O)c1sc(NC(=O)c2ccc(S(=O)(=O)N3CCCCC3)cc2)nc1-c1ccccc1,-16.6,16.2,5.1,-0.8,-1.2,1.2,nt,nt,
Cc1nn(Cc2ccc(F)cc2)c(C)c1NC(=O)C1c2ccccc2Oc2ccccc21,nt,61.7*,7.2,3.3,0.7,4.1,92.0*,-0.103,AML12 tox conf=-1.4
CCCC1(c2ccccc2)NC(=O)N(CC(=O)Nc2cc(C)ccc2OC)C1=O (centres undefined),nt,55.9*,-1.2,-0.6,2.4,-1.3,87.4*,-0.483,AML12 tox conf=12.5
CCN1C(=O)/C(=C/C=C2/Sc3ccc4ccccc4c3N2CCO)SC1=S,nt,76.8*,-0.8,0.5,-0.8,-3.6,19.4,-0.306,
CC(C)CN(C(=O)c1ccc(F)cc1F)c1c(N)n(CC(C)C)c(=O)[nH]c1=O,nt,-16.7,-0.9,-2.8,nt,0.0,nt,nt,
CSc1nc(N(C)CCO)c2sc3nc(-c4ccco4)c4c(c3c2n1)CCC4,nt,nt,-1.0,0.2,2.4,-3.4,nt,nt,
CC(OC(=O)CN1C(=O)NC2(CCCC2)C1=O)C(=O)Nc1cccc(Cl)c1Cl (centres undefined),10.1,nt,-1.3,0.0,1.1,-1.7,nt,nt,
CCS(=O)(=O)N1CCN(c2ccc([N+](=O)[O-])c(NCc3cccnc3)c2)CC1,6.1,59.4*,3.1,-2.0,2.3,-0.1,-18.4,0.181,
CSc1ccc(C(O)c2ncc(-c3ccc(F)cc3)[nH]2)cc1 (centres undefined),-20.4,nt,nt,nt,nt,nt,nt,nt,
Clc1ccccc1CN(Cc1ccco1)Cc1nnnn1C1CCCC1,-6.2,67.9*,-1.8,-2.6,0.0,4.2,0.7,-0.678,
CCc1cc(C(=O)N2CCc3c([nH]c4ccccc34)C2c2ccc(OC)cc2F)no1 (centres undefined),15.3,68.6*,0.5,-1.1,0.0,-1.5,81.4*,0.769,AML12 tox conf=-20.3
COc1ccc2c(c1)c(CC(=O)Nc1ccccc1OC)c(C)n2C(=O)c1ccc(Cl)cc1,32.0,67.2*,-2.6,0.9,-1.5,-0.8,-74.9,7.89,

# Assay outcomes: PubChem, several laboratories
